Data from ChEMBL document CHEMBL4834426, “Antimalarial Benzimidazole Derivatives Incorporating Phenolic Mannich Base Side Chains Inhibit Microtubule and Hemozoin Formation: Structure-Activity Relationship and In Vivo Oral Efficacy Studies” (J Med Chem, 2021).
≈ marks a conversion by molar mass, not a printed value. Calls of active or inactive are those of the source. The rule behind the calls is not given here.

How the values were obtained:
[1] = Metabolic stability in mouse liver microsomes assessed as compound remaining at 1 uM incubated for 30 mins by LC-MS/MS analysis; format: ADME, Microsome; conditions: read-out: Stabilty
Procedure, shortened: (§1)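 Single-point design: 1 μM compound with 0.4 mg/mL liver microsomes in 0.1 M phosphate buffer pH 7.4 for 30 min. Quenched with ice-cold acetonitrile containing carbamazepine internal standard, centrifuged, analyzed by LC−MS/MS. Percent remaining from internal-standard-corrected peak areas at 30 min versus 0 min. Propranolol, midazolam and MMV390048 as controls.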

[2] = Resistance index, ratio of IC50 for antimalarial activity against asexual blood stage multi drug-resistant Plasmodium falciparum K1 to IC50 for antimalarial activity against asexual blood stage drug-sensitive Plasmodium falciparum NF54; format: functional
Procedure, shortened: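 Resistance index is IC₅₀(K1)/IC₅₀(NF54). Both IC₅₀s came from the [³H]-hypoxanthine incorporation assay, as means of ≥2 independent experiments.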

Plasmodium falciparum [3] = assay: Antimalarial activity against asexual blood stage drug-sensitive Plasmodium falciparum NF54 infected in erythrocytes assessed as reduction in parasitemia incubated up to 72 hrs by [3H]hypoxanthine incorporation assay; format: functional, organism-based
Procedure, shortened: (§2)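 [³H]-Hypoxanthine incorporation assay (modified) on asexual blood-stage P. falciparum in vitro. IC₅₀ values are means of ≥2 independent experiments.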

[4] = Tmax in Balb/c mouse at 10 mg/kg, po measured up to 24 hrs by LC-MS/MS analysis; format: ADME, organism-based; conditions: in vivo
Procedure, shortened: (§3)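 Male Balb/c mice, not fasted, food and water ad libitum; single oral dose. Tail-vein blood into heparinized tubes at 0.5, 1, 3, 5, 7, 9 and 24 h, stored at −80 °C. Whole blood protein-precipitated with acetonitrile containing internal standard, analyzed by LC−MS/MS (LOQ 2 ng/mL). Parameters by noncompartmental analysis with curve stripping. Mean of three mice per point.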

[5] = Volume of distribution in Balb/c mouse at 3 mg/kg, iv measured up to 24 hrs by LC-MS/MS analysis; format: ADME, organism-based; conditions: in vivo
Procedure, shortened: (§4)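 Intravenous dosing in male Balb/c mice, fed ad libitum. Tail-vein blood sampled into heparinized tubes at 0.17, 0.5, 1, 3, 5, 7, 9 and 24 h, frozen at −80 °C. Blood extracted by acetonitrile protein precipitation with internal standard; LC−MS/MS quantitation, LOQ 2 ng/mL. Noncompartmental analysis based on curve stripping.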

Hemozoin [6] = assay: Inhibition of Beta-hematin in early ring stage Plasmodium falciparum parasitized red blood cells assessed as hemozoin formation formation after 32 hrs by Giemsa staining based haemocytometric counting method
CHO = assay: Cytotoxicity against CHO cells assessed as inhibition of cell viability by MTT assay; format: cell-based; conditions: Cricetulus griseus
[7] = Cmax in Balb/c mouse at 10 mg/kg, po measured up to 24 hrs by LC-MS/MS analysis; format: ADME, organism-based; parameters: route oral, dose 10 mg/kg, time <=24; conditions: in vivo; procedure, shortened: as §3
[8] = AUC (0 to t) in Balb/c mouse at 10 mg/kg, po measured up to 24 hrs by LC-MS/MS analysis; format: ADME, organism-based; parameters: dose 10 mg/kg, time <=24; conditions: in vivo; procedure, shortened: as §3
Plasmodium falciparum [9] = assay: Antimalarial activity against asexual blood stage multi drug-resistant Plasmodium falciparum K1 infected in erythrocytes assessed as reduction in parasitemia incubated up to 72 hrs by [3H]hypoxanthine incorporation assay; format: functional, organism-based; procedure, shortened: as §2
[10] = AUC (0 to t) in Balb/c mouse at 3 mg/kg, iv measured up to 24 hrs by LC-MS/MS analysis; format: ADME, organism-based; parameters: dose 3 mg/kg, time <=24; conditions: in vivo; procedure, shortened: as §4
Plasmodium falciparum [11] = assay: Antiplasmodial activity against […] Plasmodium falciparum NF54 early gametocytes transfected with GFP-Luc […] at 5 uM incubated for 48 hrs by microscopy based luciferase reporter gene assay relative to control; format: functional
Procedure, shortened: (§5)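 NF54-Pfs16-GFP-Luc gametocytes, assays set up day 5 (early, stage II/III) or day 10 (late, stage IV/V). Culture at 2−3% gametocytemia, 1.5% hematocrit, 48 h drug exposure at 37 °C under 90% N₂/5% O₂/5% CO₂. Lysates mixed with luciferin; bioluminescence read with 10 s integration. Dual-point: one biological repeat in technical triplicate. Methylene blue (5 μM) reference.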

Plasmodium berghei = assay: Antimalarial activity against GFP-transfected Plasmodium berghei ANKA infected in NMRI mouse model assessed as reduction in parasitemia at 50 mg/kg, po dosed 4 times relative to control; format: functional; parameters: scale not given: the % may be the effect or the level left
Procedure, shortened: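 Mice (n = 3) infected with GFP-transfected P. berghei ANKA. Compound in 70% Tween-80/30% ethanol, diluted 10-fold in water, given orally at 4, 24, 48 and 72 h post-infection. Blood taken day 4 (96 h); parasitemia by flow cytometry, detection limit 0.1%. Activity = difference in mean % parasitemia between control and treated, as % of control.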

Plasmodium falciparum [12] = assay: Antiplasmodial activity against […] Plasmodium falciparum NF54 late gametocytes transfected with GFP-Luc […] at 5 uM incubated for 48 hrs by microscopy based luciferase reporter gene assay relative to control; format: functional; procedure, shortened: as §5
Plasmodium falciparum [13] = assay: Antiplasmodial activity against […] Plasmodium falciparum NF54 early gametocytes transfected with GFP-Luc […] at 1 uM incubated for 48 hrs by microscopy based luciferase reporter gene assay relative to control; format: functional; procedure, shortened: as §5
Hemozoin [14] = assay: Inhibition of beta-hematin formation […] incubated for 5 hrs by NP40 detergent-mediated assay
Procedure, shortened: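 Cell-free β-hematin formation assay in NP-40 (305.5 μM) lipid-mimic medium. Compounds from 20 mM stock serially diluted across wells, in duplicate. Hematin suspended in 1 M acetate buffer pH 4.8; plates incubated ~5 h at 37 °C. Then pyridine solution (with HEPES pH 7.4) and acetone added; absorbance at 405 nm. IC₅₀ by curve fit.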

[15] = Selectivity index, ratio of IC50 for Cytotoxicity against CHO cells assessed as inhibition of cell viability by MTT assay to IC50 for antimalarial activity against asexual blood stage Plasmodium falciparum NF54 assessed as reduction in parasitemia incubated up to 72 hrs by [3H]hypoxanthine incorporation assay; format: toxicity, cell-based; conditions: hamster, read-out: Selectivity Index
Procedure, shortened: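 Selectivity index is IC₅₀(CHO)/IC₅₀(NF54). […] IC₅₀ came from nonlinear dose-response fitting. Parasite IC₅₀ came from the [³H]-hypoxanthine assay.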

[16] = Oral bioavailability in Balb/c mouse at 10 mg/kg measured up to 24 hrs by LC-MS/MS analysis; format: ADME, organism-based; conditions: in vivo; procedure, shortened: as §3
[17] = Kinetic solubility of the compound in pH 6.5 incubated for 24 hrs by HPLC-DAD analysis; format: physicochemical; conditions: buffer, read-out: Kinetic_solubility
Procedure, shortened: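 Miniaturized shake-flask method. 10 mM DMSO stock dried down, phosphate buffer pH 6.5 added, shaken 24 h at 25 °C. Centrifuged 3500g for 15 min; supernatant analyzed by HPLC-DAD against 10−220 μM DMSO calibration curve. Reserpine, hydrocortisone and MMV390048 as controls.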

[18] = Clearance in Balb/c mouse at 3 mg/kg, iv measured up to 24 hrs by LC-MS/MS analysis; format: ADME, organism-based; conditions: in vivo; procedure, shortened: as §4
[19] = Metabolic stability in human liver microsomes assessed as compound remaining at 1 uM incubated for 30 mins by LC-MS/MS analysis; format: ADME, Microsome; conditions: read-out: Stabilty; procedure, shortened: as §1
Plasmodium falciparum [20] = assay: Antiplasmodial activity against […] Plasmodium falciparum NF54 late gametocytes transfected with GFP-Luc […] at 1 uM incubated for 48 hrs by microscopy based luciferase reporter gene assay relative to control; format: functional; procedure, shortened: as §5
[21] = Metabolic stability in rat liver microsomes assessed as compound remaining at 1 uM incubated for 30 mins by LC-MS/MS analysis; format: ADME, Microsome; conditions: read-out: Stabilty; procedure, shortened: as §1
[22] = Volume of distribution at steady state in Balb/c mouse at 3 mg/kg, iv measured up to 24 hrs by LC-MS/MS analysis; format: ADME, organism-based; conditions: in vivo, read-out: Vdss; procedure, shortened: as §4
[23] = tested on: Plasmodium falciparum NF54; assay: Inhibition of tubulin polymerization in asexual stage (I) Plasmodium falciparum NF54 early gametocytes at 2400 nM incubated for 24 hrs by tubulin tracker Oregon Green staining method
Procedure, shortened: (§6)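 Treatment at 600 nM for asexual parasites (~1% parasitemia, 5% hematocrit, sorbitol-synchronized rings) or 2400 nM for early gametocytes (~2% gametocytemia, 2% hematocrit, 20% I/60% II/20% III). 24 h at 37 °C, 90% N₂/5% CO₂/5% O₂, DMSO <0.1%. Stained with 250 nM Tubulin Tracker Oregon Green 488 for 30 min and Hoechst (100 nM) for 10 min. PBS-washed, imaged live by confocal microscopy. Colchicine (20 μM) positive control.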

[24] = tested on: Plasmodium falciparum NF54; assay: Inhibition of tubulin polymerization in […] Plasmodium falciparum NF54 early gametocytes at 2400 nM incubated for 24 hrs by tubulin tracker Oregon Green staining method; procedure, shortened: as §6
[25] = tested on: Plasmodium falciparum NF54; assay: Inhibition of tubulin polymerization in asexual stage (II) Plasmodium falciparum NF54 early gametocytes at 2400 nM incubated for 24 hrs by tubulin tracker Oregon Green staining method; procedure, shortened: as §6
[26] = tested on: Plasmodium falciparum NF54; assay: Inhibition of tubulin polymerization in asexual blood stage Plasmodium falciparum NF54 at 600 nM incubated for 24 hrs by tubulin tracker Oregon Green staining method; procedure, shortened: as §6

CCNCc1cc(Cl)cc(Nc2nc3cc(F)c(F)cc3[nH]2)c1O
remaining at 0.5 h, 1 µM [1]: 98%
Ratio IC50 [2]: 3.12
IC50 (Plasmodium falciparum [3]): 0.25 µM
Tmax [4]: 42 min
Vd [5]: 96 L/kg
Activity (Hemozoin [6]): Active
IC50 (CHO): > 50 µM
Cmax [7]: 0.026 µM
AUCt [8]: 11 µmol·min/L
IC50 (Plasmodium falciparum [9]): 0.78 µM
AUCt [10]: 65 µmol·min/L
inhibition at 5 µM (Plasmodium falciparum [11]): 35%
Activity (Plasmodium berghei): <40%
inhibition at 5 µM (Plasmodium falciparum [12]): 0%
inhibition at 1 µM (Plasmodium falciparum [13]): 0%
IC50 (Hemozoin [14]): 7.15 µM
selectivity ratio at 72 h [15]: > 200
bioavailability [16]: 5%
solubility kinetic at 24 h [17]: 12 µM (≈ 4.23 µg/mL)
clearance [18]: 9.06 L/h/kg
remaining at 0.5 h, 1 µM [19]: > 99%
inhibition at 1 µM (Plasmodium falciparum [20]): 0%
remaining at 0.5 h, 1 µM [21]: > 99%
Vd [22]: 58 L/kg

CCNCc1cc(Cl)cc(Nc2nc3ccccc3[nH]2)c1O
inhibition [23]: inactive
inhibition [24]: Active
remaining at 0.5 h, 1 µM [1]: 97%
Ratio IC50 [2]: 2.93
IC50 (Plasmodium falciparum [3]): 0.3 µM
Activity (Hemozoin [6]): Active
IC50 (CHO): > 50 µM
IC50 (Plasmodium falciparum [9]): 0.88 µM
inhibition at 5 µM (Plasmodium falciparum [11]): 23%
inhibition [25]: Active
inhibition [26]: Active
Activity (Plasmodium berghei): <40%
inhibition at 5 µM (Plasmodium falciparum [12]): 31%
inhibition at 1 µM (Plasmodium falciparum [13]): 0%
IC50 (Hemozoin [14]): 12.7 µM
selectivity ratio at 72 h [15]: > 166
solubility kinetic at 24 h [17]: 200 µM (≈ 63.4 µg/mL)
remaining at 0.5 h, 1 µM [19]: 93%
inhibition at 1 µM (Plasmodium falciparum [20]): 0%
remaining at 0.5 h, 1 µM [21]: 98%
